Results: PMC3151333 (Cancer prevention research (Philadelphia, Pa.), 2011)
Read-outs that look alike come from different tables or passages of the source. Values belong to the molecule of their own block, whether it stands above or below them.

How the values were obtained:
[1] = LC-MS/MS determination of protocatechuic acid; type: in vivo, human; conditions: for donors whose saliva contained detectable PCA: final (240 minute) time point, 0.2 ng/ml detection limit
β-glucosidase = type: biochemical, human; conditions: 0.12% in PBS, 3 minute rinse
[2] = cited from earlier work
[3] = type: in vivo, human
[4] = type: in vivo, human; conditions: for glucuronide of the parent anthocyanin in saliva (selected ion chromatograms): five minute Rinse III saliva samples; for saliva samples with cyanidin-3 sambubioside glucuronides detected: Rinse III
[5] = 240 minute time point following 10% BRB gel application; cited from earlier work
rat liver microsomes = assay: Incubation of cyanidin-3 sambubioside with rat liver microsomes; type: in vitro ADME; conditions: similar retention time and tandem mass spectra as in saliva
[6] = Detection of protocatechuic acid O-glucuronide; type: in vivo, human
How it was run: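 Donors rinsed vigorously with 15 ml augmented BRB rinse (10% final BRB) for 3 min. Saliva was collected at timed intervals, acidified with 5% final formic acid and stored at −80°C. Ion-trap LC-MS coupled to HPLC was tuned by infusing a synthetic PCAOG standard. The run used full scan, zoom scan and CID product-ion scan, and the 329.0>153.0 transition was monitored at 35% energy.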

[7] = after ingestion of a 300 mg dose

salivary BRB anthocyanin level, Rinse I relative to Rinse III ([3]; in vivo): significantly higher | salivary anthocyanin level, Rinse II relative to Rinse I ([3]; in vivo): significantly lower | glucuronide of the parent anthocyanin in saliva (selected ion chromatograms) [4]: did not reveal any novel peaks
Molecule: OC[C@H]1O[C@@H](Oc2cc3c(O)cc(O)cc3[o+]c2-c2ccc(O)c(O)c2)[C@H](O)[C@@H](O)[C@@H]1O [cyanidin 3-glucoside]

donors showing detectable rutinoside in saliva ([3]; in vivo): 10 out of 10 | rutinoside levels in saliva (mean ± S.D.) ([3]; in vivo): 2287.12 ± 489.55 µg/mL | salivary BRB anthocyanin level, Rinse I relative to Rinse III ([3]; in vivo): significantly higher | glucuronide of the parent anthocyanin in saliva (selected ion chromatograms) [4]: did not reveal any novel peaks
Molecule: C[C@@H]1O[C@@H](OC[C@H]2O[C@@H](Oc3cc4c(O)cc(O)cc4[o+]c3-c3ccc(O)c(O)c3)[C@H](O)[C@@H](O)[C@@H]2O)[C@H](O)[C@H](O)[C@H]1O [cyanidin 3-rutinoside]
donors retaining any salivary anthocyanins, including rutinoside [5]: 3 out of 5

salivary BRB anthocyanin level, Rinse I relative to Rinse III ([3]; in vivo): significantly higher
Molecule: OC[C@H]1O[C@@H](Oc2cc3c(O)cc(O)cc3[o+]c2-c2ccc(O)c(O)c2)[C@H](O[C@@H]2OC[C@@H](O)[C@H](O)[C@H]2O)[C@@H](O)[C@@H]1O.[Cl-] [cyanidin 3-sambubioside]
metabolite formation on incubation with rat liver microsomes (rat liver microsomes): generated cyanidin-3 sambubioside glucuronides

time by which salivary cyanidin levels were undetectable ([3]; all samples from all rinses): ≤ 60 min | aglycone cyanidin in early saliva samples ([3]; up to 5 minute post rinse, all three rinse groups, all donors): detectable levels
Molecule: Oc1cc(O)c2cc(O)c(-c3ccc(O)c(O)c3)[o+]c2c1 [cyanidin]

saliva samples with cyanidin-3 sambubioside glucuronides detected ([4]; 30 minute samples): 3 of 6 | saliva samples with cyanidin-3 sambubioside glucuronides detected ([4]; five minute time point samples): 6 of the 6
Molecule: cyanidin-3 sambubioside glucuronides
cyanidin 3-sambubioside glucuronides in saliva ([4]; after the 30 minute post rinse samples): no cyanidin 3-sambubioside glucuronides were observed

More lines, now with the values behind:

Molecule: O=C(O)c1ccc(O)c(O)c1 [PCA, protocatechuic acid]
retention in saliva after rinsing ([1]; BRB rinses): up to 4 hours | donors whose saliva contained detectable PCA ([1]; Rinse I): 2 of 10 | donors whose saliva contained detectable PCA ([1]; Rinse II): 2 of 10 | donors whose saliva contained detectable PCA ([1]; Rinse III): 6 of 10

Molecule: [H]/N=C(\N/C(=N/[H])NCCCCCCNC(=N)NC(=N)Nc1ccc(Cl)cc1)Nc1ccc(Cl)cc1 [chlorhexidine gluconate]
donors retaining appreciable functional β-glucosidase activity following rinsing (β-glucosidase): 10 of 11 | decrease in β-glucosidase in saliva following rinsing (mean ± s.e.m) (β-glucosidase; saliva 15 minutes after rinsing, n=11, p<0.001): 69.43% ±7.24 | mean peak plasma levels [2, 7]: 0.206 µg/g | time of mean peak plasma levels [2, 7]: 30 min | absorption from the gastrointestinal tract [2]: poorly absorbed | fraction retained in the oral cavity following rinsing [2]: ~30% | persistence in human saliva after rinsing [2]: at least 12 hours | retention by local adsorption, then slowly released over time [2]: approximately 30%

Molecule: protocatechuic acid O-glucuronide [PCAOG]
PCAOG peaks in later time point saliva samples ([6]; 30, 60, 120 and 240 min after Rinse III, either donor): did not reveal any peaks | donors with PCAOG peak detected in saliva ([6]; 5 min saliva sample after Rinse III): 1 of the 2
